# Measurements as given in PubChem BioAssay AID504543 (Southern Research Specialized Biocontainment Screening …, 2011).
# pIC50: −log10 of the molar value. Active and inactive are the calls of the source.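 How the source made its calls: active means phage lysis blocked by at least 50% at any tested concentration; inactive means the rest.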
# Assays:
# [1] = tested on: E. coli UTI89 K1F phage lysis inhibition, OD600 3 h; assay: protection of UTI89 from K1F lysis – strain UTI89, C7 control, set 2, capsule biogenesis inhibitor project, dose response (AID 504543); settings: for CC50: measured here: cytotoxicity
# Method in brief: (§1)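 Assay system – E. coli UTI89 (K1) and kpsM mutant · Probe or stimulus – K1F bacteriophage, added after compound pre-incubation · Times – 1.25 h compound pre-incubation at 37 °C, 3 h phage exposure · Technique – absorbance at 600 nm (OD600) · Control set – kpsM mutant, 1% DMSO wells · Repeats – four replicate wells per compound concentration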
# [2] = as above; settings: E. coli UTI89 K1F phage lysis inhibition, OD600 3 h; at 300 µM (top of the series)
# Method in brief: as §1
pIC50 [1],Structure (SMILES),CC50 [1] [µM],inhibition of phage lysis [2]
3.70,O=C1c2c(O)ccc(O)c2C(=O)c2c(NCCNCCO)ccc(NCCNCCO)c21,> 300,
,COc1cc(/C=N/N=C(N)N)ccc1OCc1ccccc1Cl,11.4,-29.8% (inactive)
,COc1ccc(-c2cc(C(=O)O)c3ccccc3n2)cc1,112,1.1% (inactive)
,CCN(CC)c1ccc2c(-c3ccc(S(=O)(=O)O)cc3S(=O)(=O)O)c3ccc(=[N+](CC)CC)cc-3oc2c1,< 2.35,-8.77% (inactive)
,Cc1cccc(-c2cc(C(=O)O)c3ccccc3n2)c1,138,-1.53% (inactive)
,NC(N)=N/N=C/c1ccc(OCc2ccccc2)cc1,9.38,-28.3% (inactive)
3.87,N=C(N)SCCc1cccc(CCSC(=N)N)c1,181,
,O=C(Nc1cccc(C2=NCCN2)c1)Nc1cccc(C2=NCCN2)c1,69.1,14.2% (inactive)
